Measurements published in ChEMBL document CHEMBL4152256, “Structure-activity relationship of new antimalarial 1-aryl-3-susbtituted propanol derivatives: Synthesis, preliminary toxicity profiling, parasite life cycle stage studies, target exploration, and targeted delivery” (Eur J Med Chem, 2018).

Experiments:
[1] = Genotoxicity in Salmonella typhimurium TA1535 harboring pSK1002 assessed as survival at 0.002 mg/ml in absence of Sprague-Dawley rat liver S9 fraction after by SOS/umu assay relative to control; type: toxicity, organism-based; conditions: salmonella enterica subsp. enterica serovar typhimurium, read-out: Survival
[2] = Genotoxicity in Salmonella typhimurium TA1535 harboring pSK1002 assessed as umu gene induction at 0.008 mg/ml in presence of Sprague-Dawley rat liver S9 fraction after by SOS/umu assay relative to control; type: toxicity, organism-based; conditions: salmonella enterica subsp. enterica serovar typhimurium, read-out: FC
[3] = Genotoxicity in Salmonella typhimurium TA1535 harboring pSK1002 assessed as survival at 0.063 mg/ml in absence of Sprague-Dawley rat liver S9 fraction after by SOS/umu assay relative to control; type: toxicity, organism-based; conditions: salmonella enterica subsp. enterica serovar typhimurium, read-out: Survival
[4] = Genotoxicity in Salmonella typhimurium TA1535 harboring pSK1002 assessed as survival at 0.001 mg/ml in absence of Sprague-Dawley rat liver S9 fraction after by SOS/umu assay relative to control; type: toxicity, organism-based; conditions: salmonella enterica subsp. enterica serovar typhimurium, read-out: Survival
[5] = Genotoxicity in Salmonella typhimurium TA1535 harboring pSK1002 assessed as survival at 0.004 mg/ml in presence of Sprague-Dawley rat liver S9 fraction after by SOS/umu assay relative to control; type: toxicity, organism-based; conditions: salmonella enterica subsp. enterica serovar typhimurium, read-out: Survival
[6] = Genotoxicity in Salmonella typhimurium TA1535 harboring pSK1002 assessed as survival at 0.063 mg/ml in presence of Sprague-Dawley rat liver S9 fraction after by SOS/umu assay relative to control; type: toxicity, organism-based; conditions: salmonella enterica subsp. enterica serovar typhimurium, read-out: Survival
[7] = Genotoxicity in Salmonella typhimurium TA1535 harboring pSK1002 assessed as umu gene induction at 0.031 mg/ml in presence of Sprague-Dawley rat liver S9 fraction after by SOS/umu assay relative to control; type: toxicity, organism-based; conditions: salmonella enterica subsp. enterica serovar typhimurium, read-out: FC
[8] = Genotoxicity in Salmonella typhimurium TA1535 harboring pSK1002 assessed as umu gene induction at 0.125 mg/ml in presence of Sprague-Dawley rat liver S9 fraction after by SOS/umu assay relative to control; type: toxicity, organism-based; conditions: salmonella enterica subsp. enterica serovar typhimurium, read-out: FC
[9] = Genotoxicity in Salmonella typhimurium TA1535 harboring pSK1002 assessed as umu gene induction at 0.063 mg/ml in absence of Sprague-Dawley rat liver S9 fraction after by SOS/umu assay relative to control; type: toxicity, organism-based; conditions: salmonella enterica subsp. enterica serovar typhimurium, read-out: FC
[10] = Genotoxicity in Salmonella typhimurium TA1535 harboring pSK1002 assessed as umu gene induction at 0.008 mg/ml in absence of Sprague-Dawley rat liver S9 fraction after by SOS/umu assay relative to control; type: toxicity, organism-based; conditions: salmonella enterica subsp. enterica serovar typhimurium, read-out: FC
[11] = Genotoxicity in Salmonella typhimurium TA1535 harboring pSK1002 assessed as umu gene induction at 0.031 mg/ml in absence of Sprague-Dawley rat liver S9 fraction after by SOS/umu assay relative to control; type: toxicity, organism-based; conditions: salmonella enterica subsp. enterica serovar typhimurium, read-out: FC
[12] = Genotoxicity in Salmonella typhimurium TA1535 harboring pSK1002 assessed as survival at 0.016 mg/ml in presence of Sprague-Dawley rat liver S9 fraction after by SOS/umu assay relative to control; type: toxicity, organism-based; conditions: salmonella enterica subsp. enterica serovar typhimurium, read-out: Survival
[13] = Genotoxicity in Salmonella typhimurium TA1535 harboring pSK1002 assessed as survival at 0.031 mg/ml in presence of Sprague-Dawley rat liver S9 fraction after by SOS/umu assay relative to control; type: toxicity, organism-based; conditions: salmonella enterica subsp. enterica serovar typhimurium, read-out: Survival
Plasmodium falciparum [14] = assay: Antiplasmodial activity against chloroquine-sensitive Plasmodium falciparum 3D7 by [3H]-hypoxanthine incorporation assay; type: functional, organism-based
Outline: (§1)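 Blood-stage P. falciparum 3D7 and FCR-3 were tested by a modified [3H]-hypoxanthine incorporation assay. Chloroquine was the reference in all runs.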

[15] = Genotoxicity in Salmonella typhimurium TA1535 harboring pSK1002 assessed as umu gene induction at 0.002 mg/ml in absence of Sprague-Dawley rat liver S9 fraction after by SOS/umu assay relative to control; type: toxicity, organism-based; conditions: salmonella enterica subsp. enterica serovar typhimurium, read-out: FC
[16] = Selectivity index, ratio of CC50 for human HepG2A16 cells by MTT assay to IC50 for multidrug-resistant Plasmodium falciparum FCR-3; type: toxicity; conditions: for selectivity ratio: HepG2A16 cells, read-out: Ratio CC50/IC50
Outline: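 HepG2-A16 human hepatoma cells were tested by MTT viability assay to give CC50. Blood-stage activity was measured against the multidrug-resistant P. falciparum FCR-3 strain by [3H]-hypoxanthine incorporation to give IC50. SI = CC50 HepG2 / FCR-3 IC50.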

[17] = Genotoxicity in Salmonella typhimurium TA1535 harboring pSK1002 assessed as umu gene induction at 0.016 mg/ml in absence of Sprague-Dawley rat liver S9 fraction after by SOS/umu assay relative to control; type: toxicity, organism-based; conditions: salmonella enterica subsp. enterica serovar typhimurium, read-out: FC
[18] = Genotoxicity in Salmonella typhimurium TA1535 harboring pSK1002 assessed as survival at 0.008 mg/ml in absence of Sprague-Dawley rat liver S9 fraction after by SOS/umu assay relative to control; type: toxicity, organism-based; conditions: salmonella enterica subsp. enterica serovar typhimurium, read-out: Survival
Plasmodium falciparum [19] = assay: Antiplasmodial activity against multidrug-resistant Plasmodium falciparum FCR-3 by [3H]-hypoxanthine incorporation assay; type: functional, organism-based, FCR-3/Gambia; conditions: Plasmodium falciparum, FCR-3/Gambia; outline: as §1
[20] = Genotoxicity in Salmonella typhimurium TA1535 harboring pSK1002 assessed as umu gene induction at 0.004 mg/ml in presence of Sprague-Dawley rat liver S9 fraction after by SOS/umu assay relative to control; type: toxicity, organism-based; conditions: salmonella enterica subsp. enterica serovar typhimurium, read-out: FC
[21] = Genotoxicity in Salmonella typhimurium TA1535 harboring pSK1002 assessed as umu gene induction at 0.125 mg/ml in absence of Sprague-Dawley rat liver S9 fraction after by SOS/umu assay relative to control; type: toxicity, organism-based; conditions: salmonella enterica subsp. enterica serovar typhimurium, read-out: FC
[22] = Cytotoxicity against human HepG2A16 cells by MTT assay; type: cell-based
Outline: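 MTT viability assay on HepG2-A16 cells, giving CC50 values.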

[23] = Genotoxicity in Salmonella typhimurium TA1535 harboring pSK1002 assessed as umu gene induction at 0.004 mg/ml in absence of Sprague-Dawley rat liver S9 fraction after by SOS/umu assay relative to control; type: toxicity, organism-based; conditions: salmonella enterica subsp. enterica serovar typhimurium, read-out: FC
[24] = Genotoxicity in Salmonella typhimurium TA1535 harboring pSK1002 assessed as survival at 0.125 mg/ml in absence of Sprague-Dawley rat liver S9 fraction after by SOS/umu assay relative to control; type: toxicity, organism-based; conditions: salmonella enterica subsp. enterica serovar typhimurium, read-out: Survival
[25] = Genotoxicity in Salmonella typhimurium TA1535 harboring pSK1002 assessed as survival at 0.001 mg/ml in presence of Sprague-Dawley rat liver S9 fraction after by SOS/umu assay relative to control; type: toxicity, organism-based; conditions: salmonella enterica subsp. enterica serovar typhimurium, read-out: Survival
[26] = Genotoxicity in Salmonella typhimurium TA1535 harboring pSK1002 assessed as survival at 0.031 mg/ml in absence of Sprague-Dawley rat liver S9 fraction after by SOS/umu assay relative to control; type: toxicity, organism-based; conditions: salmonella enterica subsp. enterica serovar typhimurium, read-out: Survival
[27] = Genotoxicity in Salmonella typhimurium TA1535 harboring pSK1002 assessed as survival at 0.008 mg/ml in presence of Sprague-Dawley rat liver S9 fraction after by SOS/umu assay relative to control; type: toxicity, organism-based; conditions: salmonella enterica subsp. enterica serovar typhimurium, read-out: Survival
[28] = Genotoxicity in Salmonella typhimurium TA1535 harboring pSK1002 assessed as umu gene induction at 0.016 mg/ml in presence of Sprague-Dawley rat liver S9 fraction after by SOS/umu assay relative to control; type: toxicity, organism-based; conditions: salmonella enterica subsp. enterica serovar typhimurium, read-out: FC
[29] = Genotoxicity in Salmonella typhimurium TA1535 harboring pSK1002 assessed as umu gene induction at 0.001 mg/ml in presence of Sprague-Dawley rat liver S9 fraction after by SOS/umu assay relative to control; type: toxicity, organism-based; conditions: salmonella enterica subsp. enterica serovar typhimurium, read-out: FC

Row | SMILES | viability at 0.002 mg/ml [1] [%] | fold induction at 0.008 mg/ml [2] | viability at 0.063 mg/ml [3] [%] | viability at 0.001 mg/ml [4] [%] | viability at 0.004 mg/ml [5] [%] | viability at 0.063 mg/ml [6] [%] | fold induction at 0.031 mg/ml [7] | fold induction at 0.125 mg/ml [8] | fold induction at 0.063 mg/ml [9] | fold induction at 0.008 mg/ml [10] | fold induction at 0.031 mg/ml [11] | viability at 0.016 mg/ml [12] [%] | viability at 0.031 mg/ml [13] [%] | fold induction at 0.002 mg/ml [15] | fold induction at 0.016 mg/ml [17] | viability at 0.008 mg/ml [18] [%] | IC50 (Plasmodium falciparum [19]) [nM] | fold induction at 0.004 mg/ml [20] | fold induction at 0.125 mg/ml [21] | fold induction at 0.004 mg/ml [23] | other results
1 | OC(CCN1CCN(c2ccccc2C(F)(F)F)CC1)c1ccc(F)c2ccccc12 (stereo in doubt; 55) | 51.4 | 0.2 | 138 | 43.3 | 108 | 90.8 | 0.7 | 0.7 | 0.2 | 0.9 | 0.4 | 73.9 | 101 | 0.8 | 0.6 | 68.7 | 150 | 0.5 | 0.3 | 1.1 | IC50 (Plasmodium falciparum [14]): 160 nM; Ratio CC50/IC50 [16]: 183; CC50 [22]: 27500 nM; viability at 0.125 mg/ml [24]: 167%; viability at 0.001 mg/ml [25]: 106%; viability at 0.031 mg/ml [26]: 127%; viability at 0.008 mg/ml [27]: 121%; fold induction at 0.016 mg/ml [28]: 1.1; fold induction at 0.001 mg/ml [29]: 0.3
2 | OC(CCN1CCN(c2ccc(F)cc2)CC1)c1ccc(F)c2ccccc12 (stereo unspecified) | 110 | 0.7 | 118 | 111 | 95.6 | 112 | 0.5 | 0.7 | 0.5 | 0.5 | 0.7 | 72.4 | 140 | 0.7 | 0.7 | 122 | 4050 | 0.8 | 0.7 | 0.8 | IC50 (Plasmodium falciparum [14]; Plasmodium falciparum, 3D7): 430 nM; selectivity ratio [16]: 7; CC50 ([22]; HepG2A16 cells): 29400 nM; viability at 0.125 mg/ml [24]: 56.2%; viability at 0.001 mg/ml [25]: 101%; viability at 0.031 mg/ml [26]: 87%; viability at 0.008 mg/ml [27]: 98.7%; fold induction at 0.016 mg/ml [28]: 0.9; fold induction at 0.001 mg/ml [29]: 0.9
3 | COc1ccccc1N1CCN(CCC(O)c2ccc(F)c3ccccc23)CC1 (stereo unspecified) | 65.2 | 1 | 61.5 | 70.5 | 102 | 88.4 | 0.6 | 0.7 | 0.9 | 1.3 | 1.3 | 92.4 | 129 | 1.5 | 1.3 | 67.1 | 220 | 0.8 | 0.9 | 1.1 | IC50 (Plasmodium falciparum [14]; Plasmodium falciparum, 3D7): 70 nM; selectivity ratio [16]: 138; CC50 ([22]; HepG2A16 cells): 30400 nM; viability at 0.125 mg/ml [24]: 55.9%; viability at 0.001 mg/ml [25]: 112%; viability at 0.031 mg/ml [26]: 58.4%; viability at 0.008 mg/ml [27]: 99.1%; fold induction at 0.016 mg/ml [28]: 1; fold induction at 0.001 mg/ml [29]: 0.9
4 | OC(CCN1CCN(c2ccccc2C(F)(F)F)CC1)c1ccc(F)cc1 (stereo unspecified) | 110 | 1 | 28.6 | 111 | 92.9 | 89 | 1 | 1.9 | 1.3 | 0.8 | 0.8 | 87.9 | 86.7 | 0.8 | 0.8 | 98.3 | 1690 | 1.1 | 1.2 | 0.9 | IC50 (Plasmodium falciparum [14]; Plasmodium falciparum, 3D7): 1010 nM; selectivity ratio [16]: 1; CC50 ([22]; HepG2A16 cells): 1350 nM; viability at 0.125 mg/ml [24]: 25.4%; viability at 0.001 mg/ml [25]: 84.6%; viability at 0.031 mg/ml [26]: 95.5%; viability at 0.008 mg/ml [27]: 96.1%; fold induction at 0.016 mg/ml [28]: 0.9; fold induction at 0.001 mg/ml [29]: 1.1
